Screening data from PubChem BioAssay.
LMPTP inh: LMPTP phosphatase inhibitors, primary screen, biochemical, fluorescence intensity, uHTS; Low molecular weight phosphotyrosine protein phosphatase (Homo sapiens), P24666; recombinant LMPTP-A, OMFP fluorogenic substrate; inhibition, % at 20 µM; hit rate 0.22% among 360,000;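 active = compounds that cut the enzyme signal by at least half of the control window in the single-dose screen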;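 also: plate controls were DMSO wells with enzyme plus substrate for no effect and substrate without enzyme for full effect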
Target sequence (P24666 whole entry, looked up): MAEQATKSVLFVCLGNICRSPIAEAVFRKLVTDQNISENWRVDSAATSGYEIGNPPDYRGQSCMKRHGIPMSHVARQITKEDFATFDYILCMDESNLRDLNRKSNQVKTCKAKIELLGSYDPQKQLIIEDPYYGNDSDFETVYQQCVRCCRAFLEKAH
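test system = LMPTP-A | amount = 0.625 nM LMPTP-A final | reagent = fluorogenic phosphatase substrate OMFP at 400 µM final | incubation = 50 min at room temperature | benchmarks = no-enzyme low control, uninhibited high control | medium = Bis-Tris pH 6.0, DTT, detergent | signal = fluorescence intensity of OMFP turnover product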
STEP block: STEP phosphatase inhibitors, primary screen, biochemical, fluorescence intensity, uHTS | AID 588621, 2011 | recombinant STEP, OMFP fluorogenic substrate | Tyrosine-protein phosphatase non-receptor type 5 (Homo sapiens), P54829 | hit rate 0.25% among 360,000 | inhibition, % at 20 µM;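 active = inhibition at 20 µM, scaled per plate between control wells, above about 37%, limit read from the data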;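 also: 0% = DMSO with enzyme and substrate and 100% = substrate only without enzyme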
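System: STEP phosphatase, cell-free reaction; Buffer or medium: Bis-Tris pH 6.0 buffer with DTT, detergent; Incubation: 20 min at room temperature, dark; Measured by: fluorescence, 480/540 nm.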
Scp-1 inhibitor: Scp-1 phosphatase inhibitors, primary screen, biochemical, colorimetric, uHTS; Recombinant Scp1, phosphopeptide, malachite green phosphate absorbance; inhibition, % at 20 µM; hit rate 0.88% among 340,000;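 active = inhibition above about 50% at 20 µM, limit read from the data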;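 also: plate controls were DMSO wells with enzyme for no effect and wells lacking enzyme for full effect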
Target sequence (Q9GZU7 76-261 limits assumed): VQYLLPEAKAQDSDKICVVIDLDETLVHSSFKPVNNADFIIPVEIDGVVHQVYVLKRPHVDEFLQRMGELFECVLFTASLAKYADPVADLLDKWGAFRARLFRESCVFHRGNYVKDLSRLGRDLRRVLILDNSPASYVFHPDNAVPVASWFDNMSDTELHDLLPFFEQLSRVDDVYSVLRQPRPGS
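Test system: SCP-1 catalytic domain; Buffer or medium: Acidic Tris acetate buffer with magnesium and detergent; Also added: Phosphorylated 17-residue peptide substrate; Compound: single 20 µM dose, 1% DMSO; Schedule: enzyme reaction 45 min at room temperature, colour 5 min, stabilisation 30 min; Signal: Phosphate-binding colour reagent, absorbance read at 630 nm.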
DNMT1 inh: human DNMT1 methyltransferase inhibitors, primary screen, biochemical, molecular beacon, fluorescence, HinP1I cleavage, uHTS | AID 588458, 2011 | DNA (cytosine-5)-methyltransferase 1 (Homo sapiens), P26358 | hit rate 0.83% among 360,000 | inhibition (reported as % activation of signal), % at 10 µM; in the data active = inhibition above about 50%
SUMO1-SIM PPI: modulators of SUMO1 protein-protein interactions, primary screen, biochemical, uHTS. Small ubiquitin-related modifier 1 (Homo sapiens), P63165. SUMO1 binding to a labelled peptide, TR-FRET, 1 h. inhibition, % at 20 µM. hit rate 0.33% among 360,000; in the data active = inhibition above about 37%
Target sequence (P63165 whole entry, looked up): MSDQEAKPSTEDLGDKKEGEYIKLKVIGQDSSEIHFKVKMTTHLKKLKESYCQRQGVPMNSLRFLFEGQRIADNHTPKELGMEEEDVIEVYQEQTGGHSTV
Scp1 confirm: Scp-1 phosphatase inhibitors, retest, confirmation, biochemical, colorimetric, single concentration. shares compounds with Scp-1 inhibitor. recombinant SCP-1 catalytic domain, phosphate release, malachite green absorbance. inhibition, % at 20 µM. hit rate 61% among 2,500;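 also: plate controls were DMSO with enzyme for no effect and buffer wells lacking enzyme for full effect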
Scp-1 MG ctr: colorimetric readout interference by compounds, confirmation, artefact control for Scp-1 inhibitor project, biochemical, single concentration | 2,500 tested, under 10 active | Colorimetric interference counterscreen, malachite green absorbance 630 nm | AID 540313, 2011 | shares compounds with Scp-1 inhibitor | apparent inhibition (interference), % at 20 µM;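 also: compounds added after enzyme reaction finished so only phosphate colour detection is probed; plate controls were DMSO wells with completed Scp-1 reaction for no effect and substrate wells lacking enzyme for full effect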
Scp-1 Tm shift: Scp-1 binding by thermal shift, confirmation, orthogonal assay for Scp-1 inhibitor project, biophysical, differential scanning fluorimetry; shares compounds with Scp-1 inhibitor; Recombinant SCP1, Sypro Orange thermal shift Tm; thermal shift relative to vanadate control, % at 40 µM; hit rate 25% among 1,500;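 active = substances whose mean melting-temperature shift, as a percentage of the reference inhibitor's shift, reaches about 5.3%, limit read from the data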;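 also: 0% = Tm of DMSO wells and 100% = Tm with sodium orthovanadate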
Starred values were filed as active, the others as inactive; x = no result given. In the library only some 1.7% were active in any assay of this set; here they are far more common.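 The calls were made as follows, unless noted: active = inhibition of at least 30% at 20 µM; inactive = the rest.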

SMILES	LMPTP inh	STEP block	Scp-1 inhibitor	DNMT1 inh	SUMO1-SIM PPI	Scp1 confirm	Scp-1 MG ctr	Scp-1 Tm shift
CC1(C(=O)NCCC(F)(F)F)Cc2c(-c3cccc(C(F)(F)F)c3)ccnc2O1 (stereo unspecified)	-1.0	1.3	x	4.5	3.0	x	x	x
O=C(CNC(=O)c1ccccc1)NCC(O)c1ccc([N+](=O)[O-])cc1 (stereo unspecified)	-0.6	-1.7	-2.0	0.2	-12.8	x	x	x
COCCn1c(=NC(=O)CSCC(=O)N2CCOCC2)sc2ccccc21	-1.1	-0.3	-7.2	-1.3	0.7	x	x	x
CCN1CCc2nc3ccccc3c(C(=O)Nc3ccc(C#N)cc3)c2C1	2.3	0.9	-8.3	-17.9	-5.0	x	x	x
CC(=O)c1ccc(NC(=O)CCc2nc3sc4c(c3c(=O)[nH]2)CCCC4)cc1	8.4	4.2	51.8*	17.4	-1.3	65.1*	-21.3	-0.2
COc1ccc(Cn2c(-c3ccccc3)nc3c(c(=O)c4ccccc4n3C)c2=O)cc1	4.6	4.4	5.5	37.5	11.4	x	x	x
CC(C)CC(N)c1csc(NC(=O)Nc2ccccc2C(C)(C)C)n1 (stereo unspecified)	-1.8	4.7	x	-0.7	-16.6	x	x	x
COCC1CCCCN1C(=O)c1cccc(OC2CCN(S(C)(=O)=O)CC2)c1 (stereo unspecified)	-2.5	-0.3	3.1	6.1	-1.8	x	x	x
C[n+]1cn(/N=C/c2ccccc2)c2ccccc21	-2.9	-3.9	113.4*	-1.4	-3.9	-4.0	-8.2	x
O=C(NCCN1CCC(n2c(=O)[nH]c3ccccc32)CC1)c1cc(F)cc(F)c1	4.5	x	x	x	-0.1	x	x	x
CCCS(=O)(=O)Nc1ccc(Nc2c3ccccc3nc3ccccc23)c(OC)c1	33.9	6.9	2.2	12.3	-26.1	x	x	x
CSc1cccc(NC(=O)CCS(=O)(=O)c2cccc3nonc23)c1	0.9	-1.5	-5.9	0.5	-32.4	x	x	x
C[n+]1cnn2c1SCC1(COC1)C2	-2.5	-1.2	104.3*	-1.4	-0.8	-12.0	-15.1	x
Cc1ccc2nc(NC(=O)c3ccco3)sc2c1	0.2	-4.7	-7.5	-1.1	1.0	x	x	x
Cc1ccc2cc(C)c3nnc(SCC(=O)NCc4ccco4)n3c2c1	0.5	2.1	78.1*	20.0	11.5	56.6*	-14.2	-16.0
CN(C(=O)c1cccc(NC(=O)Cc2ccc(NC(=O)C3CCCN(C(=O)C4CC4)C3)cc2)c1)C1CCCC1 (stereo unspecified)	-0.4	3.2	4.1	3.7	4.8	x	x	x
CC1CCc2nc3ccccc3c(C(=O)OCC(=O)N3CCc4ccccc43)c2C1 (stereo unspecified)	4.9	1.2	50.1*	4.8	8.1	-19.7	-17.5	x
CCOc1ccc(C(=O)CCCC(=O)c2ccc(OCC)cc2)cc1	25.6	7.9	77.3*	6.2	8.9	3.6	-0.2	x
O=C(CNC1CCCCCC1)Nc1ccccc1N1CCCCC1	-0.3	0.6	89.9*	0.1	-1.1	-9.0	-10.9	x
COc1cccc(NC(=O)COC(=O)CCn2c(C)csc2=O)c1	-0.5	1.4	-5.7	-1.3	7.5	x	x	x
COc1ccc(NC(=O)CN(c2ccccc2)S(=O)(=O)N(C)C)cc1OC	8.5	0.2	75.8*	12.8	3.1	69.2*	-1.6	-3.7
CCOC(=O)c1cc(C(=O)c2cc(Cl)ccc2O)coc1=N	0.7	-0.7	-8.0	-7.3	-1.4	x	x	x
C=C1CN(Cc2ccccc2)S(=O)(=O)c2ccccc21	2.5	-0.6	95.1*	11.9	2.3	67.8*	-17.8	0.2
CC(C)OC(=O)C1C2C=CC3(CN(Cc4cccs4)C(=O)C13)O2 (stereo unspecified)	-1.5	-0.7	67.5*	1.0	-3.5	-11.7	-10.1	x
COCCN1C(=O)C(=O)/C(=C(/O)c2ccc(S(=O)(=O)N3CCCCC3)cc2)C1c1ccc(O)c(OC)c1 (stereo unspecified)	3.2	4.2	-3.8	0.4	-23.1	x	x	x
SMILES	LMPTP inh	STEP block	Scp-1 inhibitor	DNMT1 inh	SUMO1-SIM PPI	Scp1 confirm	Scp-1 MG ctr	Scp-1 Tm shift
O=[N+]([O-])c1ccc2cc[nH]c2c1	6.2	2.2	61.4*	34.5	1.3	25.0	-4.0	x
Cc1ccccc1S(=O)(=O)NC(=NCc1ccc(F)cc1)c1ccccc1	0.0	-0.3	-8.1	-5.1	3.4	x	x	x
O=C(Nc1cccc([N+](=O)[O-])c1)Nc1cccc([N+](=O)[O-])c1	10.5	2.9	69.3*	5.5	-12.0	66.0*	-20.8	17.4*
COc1ccc(-c2nnc(SCC(=O)NCc3ccco3)n2C)cc1	-0.1	0.0	-8.0	4.5	2.3	x	x	x
O=C(O)Cc1ccc(NC(=O)c2ccc3c(c2)C(=O)N(Cc2ccco2)C3=O)cc1	2.6	16.2	69.3*	37.6	-10.1	58.2*	-16.4	6.8*
N#C/C(=C/c1ccc(OCc2ccc(C(=O)O)cc2)cc1)C(=O)Nc1ccccc1	1.6	2.9	70.6*	1.0	-15.0	82.4*	-6.5	-9.1
C[C@H](CO)N1C[C@H](C)[C@@H](CN(C)Cc2ccncc2)Oc2c(NC(=O)c3ccncc3)cccc2C1=O	-2.2	-1.3	-7.7	4.2	4.5	x	x	x
Cc1ccc(-c2csc3nnc(SCC(=O)Nc4nsc(-c5ccccc5)n4)n23)cc1	3.0	2.3	14.6	3.3	3.6	x	x	x
O=C(CSc1nc2ccccc2c(=O)n1-c1ccccc1)NC(=O)CN1CCCC1=O	4.2	19.9	58.0*	31.2	6.7	38.8*	-10.1	-13.8
O=C(CSc1nc2ccccc2[nH]1)NCC1CCCO1 (stereo unspecified)	-1.7	-1.6	-3.1	4.1	-0.4	x	x	x
O=C(NCCc1ccccc1)c1ccc(-c2ccccc2C(F)(F)F)o1	x	x	96.8*	x	x	20.1	-27.2	x
O=C(CSc1nnc2scc(-c3ccccc3)n12)Nc1nsc(-c2ccccc2)n1	7.6	6.6	71.3*	17.2	3.9	73.9*	-7.9	-19.1
COCCOC(=O)c1cc(C(=O)c2cc(Cl)ccc2O)coc1=N	-0.5	-0.1	55.3*	-3.4	1.2	-11.4	-15.6	x
CCOC(=O)Cn1c2[n+](c3ccccc31)CC(O)CS2 (stereo unspecified)	-2.3	-1.7	101.7*	1.8	2.9	91.2*	-8.7	-18.6
